Results published in ChEMBL document CHEMBL4334465, “SAR Studies on Aromatic Acylhydrazone-Based Inhibitors of Fungal Sphingolipid Synthesis as Next-Generation Antifungal Agents” (J Med Chem, 2019).
Converted amounts (≈) assume the structure as drawn. The source made the active and inactive calls. The rule behind the calls is not given here.

How the values were obtained:
Candida parapsilosis [1] = assay: Antifungal activity against Candida parapsilosis assessed as FICI in presence of caspofungin; assay type: functional
Summary of the method: (§1)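 Checkerboard combination scored by fractional inhibitory concentration index. Acylhydrazone serially diluted 16 to 0.015 μg/mL (11 dilutions). Partner drug in seven dilutions: fluconazole 12 to 0.19 μg/mL, amphotericin B 5 to 0.078 μg/mL, caspofungin, itraconazole or voriconazole 8 to 0.007 μg/mL.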

[Candida] auris [2] = Antifungal activity against Candida auris assessed as FICI in presence of voriconazole; assay type: functional, Candidozyma auris; summary of the method: as §1
Cryptococcus neoformans [3] = assay: Antifungal activity against Cryptococcus neoformans H99 assessed as FICI in presence of itraconazole; assay type: functional, var grubii H99; summary of the method: as §1
Cryptococcus neoformans [4] = assay: Antifungal activity against Cryptococcus neoformans H99 measured after 24 to 72 hrs; assay type: functional; conditions: var grubii H99
Summary of the method: (§2)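 Modified CLSI broth microdilution with inoculum per M27A3. Compounds were serially diluted 32 to 0.03 μg/mL. Media: C. neoformans in HEPES-buffered YNB without amino acids (pH 7.0, 2% glucose); Candida strains in YNB without ammonium sulfate or amino acids plus 1% asparagine (pH 7.0, 2% glucose); A. fumigatus in RPMI (pH 7.0, 2% glucose).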

Cryptococcus neoformans [5] = assay: Antifungal activity against Cryptococcus neoformans H99 assessed as FICI in presence of fluconazole; assay type: functional, var grubii H99; summary of the method: as §1
Pichia kudriavzevii [6] = assay: Antifungal activity against fluconazole-resistant Candida krusei assessed as FICI in presence of caspofungin; assay type: functional
Summary of the method: (§3)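 Checkerboard in 96-well plate. Test compound diluted 16 to 0.015 μg/mL (11 dilutions) against the partner drug in seven dilutions: fluconazole 12 to 0.19 μg/mL, caspofungin, itraconazole or voriconazole 8 to 0.007 μg/mL. Fractional inhibitory concentration index (FICI) calculated from the combinations.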

Candida parapsilosis [7] = assay: Antifungal activity against Candida parapsilosis assessed as FICI in presence of voriconazole; assay type: functional; summary of the method: as §1
[Candida] auris [8] = Antifungal activity against Candida auris measured after 24 to 72 hrs; assay type: functional; conditions: Candidozyma auris; summary of the method: as §2
[9] = Selectivity index, ratio of LD50 for human HepG2 cells to MIC80 for Cryptococcus neoformans H99; assay type: toxicity; conditions: read-out: Selectivity Index
Summary of the method: (§4)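 SI = LD₅₀/MIC₈₀. Cytotoxicity: A549 or HepG2 cells (DMEM, 10% FBS, passage 7, 10⁵ cells/well) adhered 14 h, then exposed to 0.03–128 μg/mL for 24 or 48 h at 37°C, 5% CO₂; MTT 4 h, formazan dissolved in DMSO, read at 570 nm. MIC₈₀ against C. neoformans from broth microdilution in HEPES-buffered YNB, pH 7.0.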

Candida albicans [10] = assay: Antifungal activity against Candida albicans assessed as FICI in presence of voriconazole; assay type: functional; summary of the method: as §1
Pichia kudriavzevii [11] = assay: Antifungal activity against fluconazole-resistant Candida krusei assessed as FICI in presence of itraconazole; assay type: functional; summary of the method: as §3
[12] = Selectivity index, ratio of LD50 for human A549 cells to MIC80 for Cryptococcus neoformans H99; assay type: toxicity; conditions: read-out: Selectivity Index; summary of the method: as §4
Pichia kudriavzevii [13] = assay: Antifungal activity against Candida krusei 6258 assessed as FICI in presence of voriconazole; assay type: functional; summary of the method: as §1
Candida parapsilosis [14] = assay: Antifungal activity against Candida parapsilosis assessed as FICI in presence of fluconazole; assay type: functional; summary of the method: as §1
Pichia kudriavzevii [15] = assay: Antifungal activity against Candida krusei 6258 assessed as FICI in presence of fluconazole; assay type: functional; summary of the method: as §1
[Candida] auris [16] = Antifungal activity against Candida auris assessed as FICI in presence of caspofungin; assay type: functional, Candidozyma auris; summary of the method: as §1
Cryptococcus neoformans [17] = assay: Antifungal activity against Cryptococcus neoformans H99 assessed as FICI in presence of voriconazole; assay type: functional, var grubii H99; summary of the method: as §1
Aspergillus fumigatus [18] = assay: Antifungal activity against Aspergillus fumigatus assessed as FICI in presence of itraconazole; assay type: functional; summary of the method: as §1
Candida parapsilosis [19] = assay: Antifungal activity against Candida parapsilosis measured after 24 to 72 hrs; assay type: functional; conditions: Lodderomyces parapsilosis; summary of the method: as §2
Cryptococcus neoformans [20] = assay: Fungicidal activity against Cryptococcus neoformans H99 measured after 72 hrs by time-kill assay; assay type: functional, var grubii H99
Summary of the method: (§5)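 Overnight C. neoformans washed in PBS and resuspended in HEPES-buffered YNB, pH 7.4. 2 × 10⁴ cells exposed to a range of drug concentrations in 10 mL with 0.5% DMSO final, at 37°C, 5% CO₂, shaking at 200 rpm. Aliquots sampled over 96 h, diluted and plated on YPD; CFU counted after 48 h at 30°C.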

Pichia kudriavzevii [21] = assay: Antifungal activity against multi-drug resistant Candida krusei measured after 24 to 72 hrs; assay type: functional
Summary of the method: (§6)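 MIC by modified CLSI broth microdilution. Candida strains grown in YNB without ammonium sulfate or amino acids with 1% asparagine, pH 7.0, 2% glucose. Inoculum per CLSI M27A3. Compound serially diluted 32 to 0.03 μg/mL. Incubation 37°C, 5% CO₂, 24–72 h, then OD450. MIC80 taken as the lowest concentration giving 80% growth inhibition versus untreated control.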

[Candida] auris [22] = Antifungal activity against Candida auris assessed as FICI in presence of fluconazole; assay type: functional, Candidozyma auris; summary of the method: as §1
A549 = assay: Cytotoxicity against human A549 cells after 24 to 48 hrs by MTT assay; assay type: functional; conditions: read-out: LD50 (the source's name)
Summary of the method: (§7)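 A549 and HepG2 kept in DMEM with 10% FBS and 1% pen-strep. At passage 7, seeded at 10⁵ cells/well and allowed to adhere 14 h. Compound added at 0.03–128 μg/mL, untreated wells as controls. Incubation 37°C, 5% CO₂ for 24 or 48 h. MTT (5 mg/mL in PBS) added for 4 h, formazan dissolved in DMSO, OD570.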

Candida albicans [23] = assay: Antifungal activity against Candida albicans assessed as FICI in presence of itraconazole; assay type: functional; summary of the method: as §1
Pichia kudriavzevii [24] = assay: Antifungal activity against Candida krusei measured after 24 to 72 hrs; assay type: functional; summary of the method: as §6
Pichia kudriavzevii [25] = assay: Antifungal activity against Candida krusei 6258 assessed as FICI in presence of itraconazole; assay type: functional; summary of the method: as §1
Aspergillus fumigatus [26] = assay: Antifungal activity against Aspergillus fumigatus measured after 24 to 72 hrs; assay type: functional; summary of the method: as §2
Candida parapsilosis [27] = assay: Antifungal activity against Candida parapsilosis assessed as FICI in presence of itraconazole; assay type: functional; summary of the method: as §1
Aspergillus fumigatus [28] = assay: Antifungal activity against Aspergillus fumigatus assessed as FICI in presence of voriconazole; assay type: functional; summary of the method: as §1
Candida albicans [29] = assay: Antifungal activity against Candida albicans assessed as FICI in presence of caspofungin; assay type: functional; summary of the method: as §1
Cryptococcus neoformans [30] = assay: Fungicidal activity against Cryptococcus neoformans H99 measured up to 96 hrs by time-kill assay; assay type: functional, organism-based; conditions: var grubii H99; summary of the method: as §5
HepG2 = assay: Cytotoxicity against human HepG2 cells after 24 to 48 hrs by MTT assay; assay type: functional; conditions: read-out: LD50 (the source's name); summary of the method: as §7
Candida albicans [31] = assay: Antifungal activity against Candida albicans measured after 24 to 72 hrs; assay type: functional; summary of the method: as §2
Pichia kudriavzevii [32] = assay: Antifungal activity against Candida krusei 6258 assessed as FICI in presence of caspofungin; assay type: functional; summary of the method: as §1
Aspergillus fumigatus [33] = assay: Antifungal activity against Aspergillus fumigatus assessed as FICI in presence of fluconazole; assay type: functional; summary of the method: as §1
Candida albicans [34] = assay: Antifungal activity against Candida albicans assessed as FICI in presence of fluconazole; assay type: functional; summary of the method: as §1
Pichia kudriavzevii [35] = assay: Antifungal activity against fluconazole-resistant Candida krusei assessed as FICI in presence of voriconazole; assay type: functional; summary of the method: as §3
[Candida] auris [36] = Antifungal activity against Candida auris assessed as FICI in presence of itraconazole; assay type: functional, Candidozyma auris; summary of the method: as §1
Pichia kudriavzevii [37] = assay: Antifungal activity against fluconazole-resistant Candida krusei assessed as FICI in presence of fluconazole; assay type: functional; summary of the method: as §3
Cryptococcus neoformans [38] = assay: Antifungal activity against Cryptococcus neoformans H99 assessed as FICI in presence of amphotericin B; assay type: functional, var grubii H99; summary of the method: as §1
J774 = assay: Inhibition of glucosylceramide synthesis in mouse J774 cells in presence of [3H]palmitate; assay type: cell-based
Cryptococcus neoformans [39] = assay: Inhibition of glucosylceramide synthesis in Cryptococcus neoformans H99 in presence of [3H]palmitate; assay type: functional, organism-based; conditions: var grubii H99
Cryptococcus neoformans [40] = assay: Antifungal activity against Cryptococcus neoformans H99 infected in CBA/J mouse assessed as increase in survival at 1.2 mg/kg, ip; assay type: functional, organism-based; conditions: var grubii H99

## O=C(N/N=C/c1cc(Br)ccc1O)c1ccc(Br)cc1Br
Candida parapsilosis [1]
  fractional inhibitory concentration index (FICI): 1.5
[Candida] auris [2]
  fractional inhibitory concentration index (FICI): 1.125
Cryptococcus neoformans [3]
  fractional inhibitory concentration index (FICI): 0.072
Cryptococcus neoformans [4]
  MIC80: 0.06 µg/mL (≈ 0.126 µM)
Cryptococcus neoformans [5]
  fractional inhibitory concentration index (FICI): 0.065
Pichia kudriavzevii [6]
  fractional inhibitory concentration index (FICI): 2
Candida parapsilosis [7]
  fractional inhibitory concentration index (FICI): 0.135
[Candida] auris [8]
  MIC80: > 16 µg/mL
[9]
  selectivity ratio: 1070
Candida albicans [10]
  fractional inhibitory concentration index (FICI): 0.256
Pichia kudriavzevii [11]
  fractional inhibitory concentration index (FICI): 0.375
[12]
  selectivity ratio: 1070
Pichia kudriavzevii [13]
  fractional inhibitory concentration index (FICI): 1.06
Candida parapsilosis [14]
  fractional inhibitory concentration index (FICI): 1.015
Pichia kudriavzevii [15]
  fractional inhibitory concentration index (FICI): 1.002
[Candida] auris [16]
  fractional inhibitory concentration index (FICI): 2
Cryptococcus neoformans [17]
  fractional inhibitory concentration index (FICI): 0.072
Aspergillus fumigatus [18]
  fractional inhibitory concentration index (FICI): 0.484
Candida parapsilosis [19]
  MIC80: 8 µg/mL (≈ 16.8 µM)
Cryptococcus neoformans [20]
  MFC100: 0.06 µg/mL (≈ 0.126 µM)
Pichia kudriavzevii [21]
  MIC80: > 16 µg/mL
[Candida] auris [22]
  fractional inhibitory concentration index (FICI): 2
A549
  CC50: 64 µg/mL (≈ 134 µM)
Candida albicans [23]
  fractional inhibitory concentration index (FICI): 0.128
Pichia kudriavzevii [24]
  MIC80: 8 µg/mL (≈ 16.8 µM)
Pichia kudriavzevii [25]
  fractional inhibitory concentration index (FICI): 2.015
Aspergillus fumigatus [26]
  MIC80: > 16 µg/mL
Candida parapsilosis [27]
  fractional inhibitory concentration index (FICI): 2.098
Aspergillus fumigatus [28]
  fractional inhibitory concentration index (FICI): 0.515
Candida albicans [29]
  fractional inhibitory concentration index (FICI): 0.502
Cryptococcus neoformans [30]
  Activity: Dose-dependent effect
HepG2
  CC50: 64 µg/mL (≈ 134 µM)
Candida albicans [31]
  MIC80: > 16 µg/mL
Pichia kudriavzevii [32]
  fractional inhibitory concentration index (FICI): 1.002
Aspergillus fumigatus [33]
  fractional inhibitory concentration index (FICI): 2
Candida albicans [34]
  fractional inhibitory concentration index (FICI): 2
Pichia kudriavzevii [35]
  fractional inhibitory concentration index (FICI): 1.063
[Candida] auris [36]
  fractional inhibitory concentration index (FICI): 1.016
Pichia kudriavzevii [37]
  fractional inhibitory concentration index (FICI): 2
Cryptococcus neoformans [38]
  fractional inhibitory concentration index (FICI): 0.086

## Cc1ccccc1C(=O)N/N=C/c1cc(Br)ccc1O
J774
  inhibition (INH): Dose-dependent effect
Cryptococcus neoformans [39]
  inhibition: Dose-dependent effect
Cryptococcus neoformans [40]
  Activity: Active
